Measurements taken from ChEMBL document CHEMBL2406953, “Bioactive constituents of Indigofera spicata” (J Nat Prod, 2013).
Calls of active or inactive are those of the source.

Assays:
[1] = Cytotoxicity against mouse Hepa-1c1c7 cells; type: functional, cell-based
Mus musculus [2] = species: Mus musculus; assay: Induction of quinone reductase in mouse Hepa1c1c7 cells; type: cell-based
Procedure, shortened: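 Phase II enzyme induction was measured in murine Hepa 1c1c7 hepatoma cells by a standard quinone reductase procedure. L-sulforaphane served as the positive control. Values are CD, the concentration that doubles quinone reductase activity, given as mean ± SD of three independent experiments.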

[3] = Chemopreventive index, ratio of IC50 for mouse Hepa1c1c7 cells to CD for quinone reductase in mouse Hepa1c1c7 cells
[4] = Selectivity ratio of IC50 for human CCD-112CoN cells to IC50 for human HT29 cells; type: ADME, cell-based, HT-29; details: CCD-112CoN cells versus HT29 cells, read-out: Ratio IC50
Procedure, shortened: (§1)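 Normal colon CCD-112CoN cells tested by SRB assay alongside HT-29; IC50 (50% growth inhibition) as mean ± SD of triplicate; paclitaxel positive control; fold selectivity = IC50 in CCD-112CoN divided by IC50 in HT-29.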

[5] = Cytotoxicity against human CCD-112CoN cells by SRB assay; type: cell-based; procedure, shortened: as §1
HT-29 [6] = assay: Cytotoxicity against human HT-29 cells after 72 hrs by SRB assay; type: functional, cell-based; details: HT-29, 72 h
Procedure, shortened: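 HT-29 colon cancer cells, sulforhodamine B assay, 72 h; paclitaxel positive control; IC50 defined as concentration inhibiting 50% cell growth, mean ± SD from a triplicate.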

Mus musculus [7] = assay: Toxicity in immunodeficient NCr nu/nu mouse at 0.5 to 2 mg/kg, ip qd; type: organism-based; set-up: dose 0.5-2 mg/kg, route intraperitoneal; details: in vivo
Mus musculus [8] = assay: Toxicity in immunodeficient NCr nu/nu mouse at 5 to 30 mg/kg, ip qd; type: organism-based; set-up: dose 5-30 mg/kg, route intraperitoneal; details: in vivo
Procedure, shortened: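 Female NCr nu/nu mice with ip and sc hollow fibers (HT-29, MCF-7, MDA-MB-435 cells) given compound in 30% cyclodextrin ip once daily at 5, 10, 15, 30 mg/kg; bortezomib 1 mg/kg ip daily in 30% cyclodextrin as positive control; lethality monitored after each injection.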

MDA-MB-435 = assay: Antitumor activity against human MDA-MB-435 cells in hollow fiber implanted in immunodeficient NCr nu/nu mouse assessed as reduction in cell growth at 2 mg/kg, ip qd; type: functional; set-up: scale not given: the % may be the effect or the level left; details: route intraperitoneal
Raji [9] = assay: Cytotoxicity against human Raji cells after 72 hrs by MTS assay; type: functional, cell-based
Procedure, shortened: (§2)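 697 (DSMZ) and Raji (ATCC) cells at 200,000 cells/mL; compounds from 2 mM DMSO stock, diluted in 10% DMSO, eight three-fold dilutions giving final 10 to 0.005 µM plus 0; final DMSO 0.5%; vincristine sulfate 25 nM positive control. Quadruplicate wells, 48 and 72 h, 37°C, 5% CO2; MTS read-out; IC50 = 50% growth inhibition, mean ± SD of three independent experiments.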

697 [10] = assay: Cytotoxicity against human 697 cells after 72 hrs by MTS assay; type: functional, cell-based; details: Homo sapiens, 697, 72 h; procedure, shortened: as §2
Raji [11] = assay: Cytotoxicity against human Raji cells after 48 hrs by MTS assay; type: functional, cell-based; procedure, shortened: as §2
697 [12] = assay: Cytotoxicity against human 697 cells after 48 hrs by MTS assay; type: functional, cell-based; details: Homo sapiens, 697, 48 h; procedure, shortened: as §2
HT-29 [13] = assay: Antitumor activity against human HT-29 cells in hollow fiber implanted in immunodeficient NCr nu/nu mouse assessed as reduction in cell growth at 0.5 to 2 mg/kg, ip qd
697 [14] = assay: Cytostatic activity against human 697 cells assessed as reduction in cell viability at 0.014 to 10 uM after 48 to 72 hrs by MTS assay; type: functional, cell-based
Procedure, shortened: (§3)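 697 cells at 200,000 cells/mL treated at final 10, 1.11, 0.123, 0.014, 0 µM (from 2 mM stock, 10% DMSO dilutions, final DMSO 0.5%) for 48 and 72 h; vincristine 25 and 5 nM positive control. Same dilutions run in parallel by MTS and by propidium iodide: cells pelleted, resuspended in PI/PBS, 15 min dark at room temperature, flow cytometry; three independent experiments.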

697 [15] = assay: Induction of cell death in human 697 cells at 10 uM after 48 to 72 hrs using propidium iodide staining by flow cytometry; type: functional; procedure, shortened: as §3

Row | SMILES | IC50 [1] [µM] | CD (Mus musculus [2]) [µM] | Ratio [3] | also measured
1 | COc1ccc2c(c1/C=C/C(C)(C)O)O[C@H](c1ccccc1)CC2=O | 47.4 | 4.2 | 11.3 | –
2 | COc1ccc2c(c1/C=C/C(C)(C)OC)O[C@H](c1ccccc1)CC2=O | 49 | 8.3 | 5.9 | –
3 | COc1cc2c(c3c1C(=O)C[C@@H](c1ccccc1)O3)[C@H]1[C@@H](O2)OC(C)(C)[C@@H]1OC(C)=O (stereo in doubt; 2) [listing 1 of 2 here] | 63.9 | – | 376.7 | –
4 | COc1cc2c(c3c1C(=O)C[C@@H](c1ccccc1)O3)[C@H]1[C@@H](O2)OC(C)(C)[C@@H]1OC(C)=O (stereo in doubt; 2) [listing 2 of 2 here] | – | 0.2 | – | –
5 | COc1cc2c(c3c1C(=O)C[C@@H](c1ccccc1)O3)[C@H]1[C@@H](O2)OC(C)(C)[C@@H]1OC(C)=O (stereo in doubt; 5) | – | > 10 | – | –
6 | COc1ccc2c(c1C1=COC(C)(C)C1=O)O[C@H](c1ccccc1)CC2=O [(2S)-2,3-DIHYDROTEPHROGLABRIN] | 23.1 | 6.4 | 3.6 | –
7 | CC1(C)O[C@@H]2Oc3ccc(C(=O)/C=C/c4ccccc4)c(O)c3[C@@H]2[C@H]1O [(+)-TEPHROSONE] | 37.6 | 3.8 | 9.9 | –
8 | C[S@+]([O-])CCCCN=C=S [L-SULFORAPHANE] | 12.1 | 0.5 | 23.9 | –
9 | CC(=O)O[C@H]1C(=O)[C@@]2(C)[C@H]([C@H](OC(=O)c3ccccc3)[C@]3(O)C[C@H](OC(=O)[C@H](O)[C@@H](NC(=O)c4ccccc4)c4ccccc4)C(C)=C1C3(C)C)[C@]1(OC(C)=O)CO[C@@H]1C[C@@H]2O [PACLITAXEL] | – | – | – | selectivity ratio [4]: 38300; IC50 [5]: 23 µM; IC50 (HT-29 [6]): 0.0006 µM
10 | C=C(C)[C@H]1Cc2c(ccc3c2O[C@@H]2COc4cc(OC)c(OC)cc4[C@]2(O)C3=O)O1 [ROTENOLONE] | 0.2 | 0.4 | 0.6 | Activity (Mus musculus [7]): Non-toxic; Activity (Mus musculus [8]): Toxic; Activity (MDA-MB-435): 20%; selectivity ratio [4]: 1020; IC50 [5]: 102 µM; IC50 (Raji [9]): 2.4 µM; IC50 697 [10]: 0.5 µM; IC50 (Raji [11]): 5.6 µM; IC50 697 [12]: 0.7 µM; IC50 (HT-29 [6]): 0.1 µM; Activity (HT-29 [13]): inactive
11 | C=C(C)[C@H]1Cc2c(ccc3c2O[C@@H]2COc4cc(OC)c(OC)cc4[C@@H]2C3=O)O1 [ROTENONE] | 0.7 | 0.8 | 0.9 | selectivity ratio [4]: > 423; IC50 [5]: > 127 µM; IC50 (Raji [9]): 1.1 µM; IC50 697 [10]: 0.3 µM; IC50 (Raji [11]): 4.2 µM; IC50 697 [12]: 0.3 µM
12 | COc1cc2c(c(O)c1C(=O)/C=C/c1ccccc1)[C@H]1[C@@H](O2)OC(C)(C)[C@@H]1OC(C)=O [TEPHROPURPURIN] | 18.1 | 0.8 | 23.9 | –
13 | COc1cc2c(cc1OC)[C@]1(O)C(=O)c3ccc4c(c3O[C@@H]1CO2)C=CC(C)(C)O4 [TEPHROSIN] | 13.9 | 0.4 | 35.3 | Activity 697 [14]: Active; Activity 697 [15]: 24%; IC50 (Raji [9]): > 10 µM; IC50 697 [10]: 9 µM; IC50 (Raji [11]): > 10 µM; IC50 697 [12]: 5.4 µM; IC50 (HT-29 [6]): > 10 µM
